Measurements as given in ChEMBL document CHEMBL4145607, “Tamarixetin Exhibits Anti-inflammatory Activity and Prevents Bacterial Sepsis by Increasing IL-10 Production” (J Nat Prod, 2018).
Calls of active or inactive are those of the source.

How the values were obtained:
BMDC = assay: Inhibition of LPS-induced immune response in C57BL/6 mouse BMDC assessed as increase in IL10 secretion at 25 uM pretreated for 30 mins followed by LPS-challenge measured after 6 hrs by ELISA; assay type: functional, cell-based
Outline: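 Bone marrow from 6-week-old female C57BL/6 mice, RBC-lysed, cultured in RPMI-1640/10% FBS with 10 ng·mL−1 rmGM-CSF, 37 °C, 5% CO2; medium refreshed days 3 and 5. DCs pretreated 30 min with compound, then LPS 50 ng·mL−1 for 6 h; supernatant IL-10 by sandwich ELISA; means ± SEM.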

Mus musculus [1] = assay: Antiseptic activity in Balb/c mouse model of Escherichia coli K1 infection-induced sepsis assessed as reduction in bacterial count in lungs at 50 mg/kg, ip pretreated for 1 hr followed by Escherichia coli K1 infection measured after 12 hrs; assay type: functional, organism-based
Outline: (§1)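 BALB/c mice dosed i.p. 1 h before i.p. E. coli K1 (1 × 10^6 CFU per mouse); killed at 12 h. Lungs and kidneys removed aseptically into 1 mL sterile PBS, homogenised on ice, diluted 1:1000 in PBS, 10 μL plated on LB agar, 24 h at 37 °C, colonies counted.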

Mus musculus [2] = assay: Antiseptic activity in Balb/c mouse model of Escherichia coli K1 infection-induced sepsis assessed as increase in survival rate at 1 mg/kg, ip pretreated for 1 hr followed by Escherichia coli K1 infection measured over 72 hrs relative to control; assay type: functional
Outline: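 BALB/c mice dosed i.p. 1 h before i.p. E. coli K1 strain RS218 (O18:K1:H7) challenge, 1 × 10^7 CFU per mouse, diluted in LB broth; n = 10; survival monitored over 72 h.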

Mus musculus [3] = assay: Antiseptic activity in Balb/c mouse model of Escherichia coli K1 infection-induced sepsis assessed as reduction in bacterial count in kidneys at 50 mg/kg, ip pretreated for 1 hr followed by Escherichia coli K1 infection measured after 12 hrs; assay type: functional, organism-based; outline: as §1
Mus musculus [4] = assay: Antiseptic activity in Balb/c mouse model of Escherichia coli K1 infection-induced sepsis assessed as reduction in serum endotoxin level at 50 mg/kg, ip pretreated for 1 hr followed by Escherichia coli K1 infection measured after 12 hrs by chromogenic assay; assay type: functional, organism-based
Outline: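 BALB/c mice dosed i.p. 1 h before i.p. E. coli K1 (1 × 10^6 CFU per mouse), sera taken at 12 h. Serum diluted 10-fold in endotoxin-free PBS, LAL chromogenic end-point assay; background subtracted, quantified against E. coli endotoxin standard, reported as EU·mL−1.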

O=c1c(O)c(-c2ccc(O)c(O)c2)oc2cc(O)cc(O)c12
inactive: inhibition (BMDC) | Activity (Mus musculus [1]) | Activity (Mus musculus [2]) | Activity (Mus musculus [3]) | Activity (Mus musculus [4])
